Source: ChEMBL document CHEMBL4680070, “A second generation of 1,2,4-oxadiazole derivatives with enhanced solubility for inhibition of 3-hydroxykynurenine transaminase (HKT) from Aedes aegypti” (RSC Med Chem, 2021)
The source made the active and inactive calls. The rule behind the calls is not given here.

Legend:
[1] = Inhibition of recombinant Aedes aegypti RecLab N-terminal Trx-fused/His6-tagged 3-hydroxykynurenine transaminase H360M mutant expressed in Escherichia coli Rosetta 2 (DE3) assessed as reduction in conversion of 3-hydroxy kynurenine to xanthurenic-acid using 3-D,L hydroxy kynurenine as substrate preincubated with PLP cofactor and enzyme and 30 mins later incubated with 3-D,L-HK and measured after 5 mins by microplate reader assay
Procedure, shortened: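 Recombinant AeHKT (2 μg) in 200 mM HEPES/100 mM NaCl with 2 mM 3-D,L-HK, 2 mM sodium pyruvate and 40 μM PLP. Reaction ran 5 min at 50 °C and was stopped with 10 mM FeCl3 in 0.1 M HCl. The XA–Fe3+ complex was read at 570 nm, and XA was quantified against a calibration curve. Run in duplicate.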

[2] = molecular target: 3-hydroxykynurenine transaminase (Aedes aegypti) (UniProt Q0IG34); test: Competitive inhibition of Aedes aegypti 3-hydroxykynurenine transaminase at 300 uM using varying level of 3-D,L hydroxy kynurenine as substrate by Lineweaver-Burk plot analysis
Chain of 3-hydroxykynurenine transaminase (Aedes aegypti) (Q0IG34 whole entry): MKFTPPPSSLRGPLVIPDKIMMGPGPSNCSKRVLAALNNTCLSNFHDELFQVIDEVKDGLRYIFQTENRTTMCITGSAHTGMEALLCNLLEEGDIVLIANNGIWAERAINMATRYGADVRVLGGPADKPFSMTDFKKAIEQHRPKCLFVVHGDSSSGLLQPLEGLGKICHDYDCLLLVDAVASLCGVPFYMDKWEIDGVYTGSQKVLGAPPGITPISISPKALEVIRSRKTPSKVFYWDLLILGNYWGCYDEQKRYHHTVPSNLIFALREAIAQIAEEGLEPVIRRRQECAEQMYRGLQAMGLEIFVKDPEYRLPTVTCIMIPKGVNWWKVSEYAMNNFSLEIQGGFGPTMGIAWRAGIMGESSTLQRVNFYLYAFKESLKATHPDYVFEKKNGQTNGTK

| Compound | IC50 [1] | inhibition [2] |
| --- | --- | --- |
| O=C(O)CCc1nc(-c2ccc(Cl)cc2)no1 | 85 µM |  |
| O=C(O)CCc1nc(-c2ccco2)no1 | 84 µM |  |
| Cc1cccc(-c2noc(CCCC(=O)O)n2)c1 | 54 µM |  |
| O=C(O)CCc1nc(-c2ccccc2)no1 | 139 µM | Active |
| O=C(O)CCc1nc(-c2ccccc2F)no1 | 116 µM |  |
| O=C(O)CCCc1nc(-c2ccc(Cl)c(Cl)c2)no1 | 64 µM |  |
| COc1ccc(-c2noc(CCC(=O)O)n2)cc1 | 35 µM |  |
| COc1ccc(-c2noc(CCCC(=O)O)n2)cc1 | 101 µM |  |
| O=C(O)CCc1nc(-c2cccc([N+](=O)[O-])c2)no1 | 85 µM |  |
| Cc1ccccc1-c1noc(CCC(=O)O)n1 | 339 µM |  |
| O=C(O)CCCc1nc(-c2ccc3c(c2)OCO3)no1 | 87 µM |  |
| O=C(O)CCc1nc(-c2ccc(Cl)c(Cl)c2)no1 | 86 µM |  |
| O=C(O)CCc1nc(-c2cccc(Br)c2)no1 | 61 µM |  |
| O=C(O)CCc1nc(-c2ccc(Br)cc2)no1 | 119 µM |  |
| O=C(O)CCCc1nc(-c2ccc(I)cc2)no1 | 42 µM |  |
| O=C(O)CCCc1nc(-c2ccc(Cl)cc2)no1 | 294 µM |  |
| O=C(O)CCCc1nc(-c2cccc3ccccc23)no1 | 63 µM |  |
| O=C(O)CCc1nc(-c2ccc([N+](=O)[O-])cc2)no1 | 76 µM |  |
| Cc1ccc(-c2noc(CCC(=O)O)n2)cc1 | 73 µM |  |
| O=C(O)CCc1nc(-c2cccs2)no1 | 68 µM |  |
| Cc1ccc(-c2noc(CCCC(=O)O)n2)cc1 | 88 µM |  |
| Cc1cccc(-c2noc(CCC(=O)O)n2)c1 | 110 µM |  |
| O=C(O)CCCc1nc(-c2ccc(Br)cc2)no1 | 110 µM |  |
| O=C(O)CCc1nc(-c2ccc(C(F)(F)F)cc2)no1 | 42 µM |  |
| O=C(O)CCc1nc(-c2ccc3c(c2)OCO3)no1 | 83 µM |  |
| O=C(O)CCc1nc(-c2ccc(F)cc2)no1 | 124 µM |  |
| COc1cccc(-c2noc(CCC(=O)O)n2)c1 | 157 µM |  |
| O=C(O)CCc1nc(-c2ccccc2Cl)no1 | 77 µM |  |
| O=C(O)CCCc1nc(-c2ccc(C(F)(F)F)cc2)no1 | 70 µM |  |
| O=C(O)CCCc1nc(-c2ccccc2)no1 | 72 µM |  |
